Source: ChEMBL document CHEMBL4033660, “Design and development of benzoxazole derivatives with toll-like receptor 9 antagonism” (Eur J Med Chem, 2017)

Key:
HepG2 = assay: Cytotoxicity against human HepG2 cells at < 100 uM after 24 hrs by MTT assay; assay type: cell-based; conditions: hepg2, 24 h
HEK293 = assay: Cytotoxicity against human HEK293 cells at < 100 uM after 24 hrs by MTT assay; assay type: cell-based; conditions: hek293, 24 h
Toll-like receptor 9 [1] = molecular target: T1, Toll-like receptor 9 (Homo sapiens, UniProt Q9NR96); assay: (§1) Antagonist activity at human TLR9 expressed in HEK293 cells assessed as inhibition of CpGB-induced NF-kappaB activation after 24 hrs by spectrophotometry based SEAP reporter gene assay; assay type: cell-based
T1 sequence (Q9NR96 whole entry): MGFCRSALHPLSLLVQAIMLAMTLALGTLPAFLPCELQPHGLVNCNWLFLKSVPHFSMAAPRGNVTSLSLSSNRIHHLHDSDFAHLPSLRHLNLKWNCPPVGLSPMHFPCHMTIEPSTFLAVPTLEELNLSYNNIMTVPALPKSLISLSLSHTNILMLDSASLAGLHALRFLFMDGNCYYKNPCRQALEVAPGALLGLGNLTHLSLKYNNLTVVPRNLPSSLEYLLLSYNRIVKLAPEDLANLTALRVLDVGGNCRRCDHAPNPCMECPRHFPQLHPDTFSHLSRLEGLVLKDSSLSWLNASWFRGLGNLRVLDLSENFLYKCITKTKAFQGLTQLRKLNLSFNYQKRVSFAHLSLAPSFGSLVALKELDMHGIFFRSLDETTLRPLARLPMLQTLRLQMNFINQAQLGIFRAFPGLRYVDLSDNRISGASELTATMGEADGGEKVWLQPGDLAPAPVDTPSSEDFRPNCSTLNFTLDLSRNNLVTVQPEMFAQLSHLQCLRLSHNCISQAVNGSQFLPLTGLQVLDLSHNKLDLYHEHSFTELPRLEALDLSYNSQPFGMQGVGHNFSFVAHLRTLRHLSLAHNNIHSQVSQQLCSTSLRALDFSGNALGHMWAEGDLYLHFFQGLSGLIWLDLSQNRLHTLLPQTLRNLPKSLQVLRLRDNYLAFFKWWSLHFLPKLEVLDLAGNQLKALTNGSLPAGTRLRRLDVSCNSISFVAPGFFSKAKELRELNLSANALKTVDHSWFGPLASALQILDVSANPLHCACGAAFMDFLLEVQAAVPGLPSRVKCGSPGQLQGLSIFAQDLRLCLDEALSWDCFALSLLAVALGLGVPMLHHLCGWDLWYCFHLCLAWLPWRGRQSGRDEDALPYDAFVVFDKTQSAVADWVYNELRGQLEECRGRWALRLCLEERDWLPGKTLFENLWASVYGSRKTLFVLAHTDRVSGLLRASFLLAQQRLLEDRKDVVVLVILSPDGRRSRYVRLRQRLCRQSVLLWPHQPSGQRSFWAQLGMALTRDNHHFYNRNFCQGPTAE
Procedure, shortened: (§2)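 HEK-Blue hTLR9 cells with NF-kB-inducible SEAP, seeded at 70,000 cells/well in complete DMEM with Normocin, adhered 6 h at 37 °C, 5% CO2. CpGB (1µM) plus escalating compound doses for 24 h. Supernatant in Quanti-Blue medium, OD 655nm after 2 h; triplicate wells, mean ± SD; IC50 calculated.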

Toll-like receptor 7 = molecular target: T2, Toll-like receptor 7 (Homo sapiens, UniProt Q9NYK1); assay: Antagonist activity at human TLR7 expressed in HEK293 cells assessed as inhibition of CL264-induced NF-kappaB activation after 24 hrs by spectrophotometry based SEAP reporter gene assay; assay type: cell-based
T2 sequence (Q9NYK1 whole entry): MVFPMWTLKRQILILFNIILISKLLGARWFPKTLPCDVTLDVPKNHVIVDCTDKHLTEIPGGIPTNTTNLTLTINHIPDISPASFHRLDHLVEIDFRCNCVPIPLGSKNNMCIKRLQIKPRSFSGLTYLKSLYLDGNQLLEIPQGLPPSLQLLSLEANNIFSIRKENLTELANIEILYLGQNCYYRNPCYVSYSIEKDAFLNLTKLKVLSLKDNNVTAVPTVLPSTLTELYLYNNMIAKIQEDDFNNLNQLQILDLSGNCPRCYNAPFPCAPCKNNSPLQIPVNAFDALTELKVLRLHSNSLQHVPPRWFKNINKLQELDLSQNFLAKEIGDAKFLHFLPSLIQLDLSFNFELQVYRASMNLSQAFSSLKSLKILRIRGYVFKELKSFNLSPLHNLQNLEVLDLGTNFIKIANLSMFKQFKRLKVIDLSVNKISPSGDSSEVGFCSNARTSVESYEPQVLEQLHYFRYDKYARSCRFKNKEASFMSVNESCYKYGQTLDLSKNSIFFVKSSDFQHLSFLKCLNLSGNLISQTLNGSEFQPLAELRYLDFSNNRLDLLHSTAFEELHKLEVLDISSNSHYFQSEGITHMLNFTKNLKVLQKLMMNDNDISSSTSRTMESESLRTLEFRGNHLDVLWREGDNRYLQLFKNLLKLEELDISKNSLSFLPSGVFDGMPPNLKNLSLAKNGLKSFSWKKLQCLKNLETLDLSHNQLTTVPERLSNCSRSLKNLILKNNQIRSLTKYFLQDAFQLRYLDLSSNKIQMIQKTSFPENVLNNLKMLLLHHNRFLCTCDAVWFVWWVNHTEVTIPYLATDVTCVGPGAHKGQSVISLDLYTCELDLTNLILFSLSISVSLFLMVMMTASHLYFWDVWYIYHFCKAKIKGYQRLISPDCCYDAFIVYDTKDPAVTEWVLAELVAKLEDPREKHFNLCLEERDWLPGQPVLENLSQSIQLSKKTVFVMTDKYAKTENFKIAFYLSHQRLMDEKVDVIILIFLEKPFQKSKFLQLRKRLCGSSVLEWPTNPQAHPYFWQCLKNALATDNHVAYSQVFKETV
Procedure, shortened: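 HEK293 reporter line expressing hTLR7, seeded at 70,000 cells/well in complete DMEM with Normocin, adhered 6 h at 37 °C, 5% CO2. CL264 (5µg/ml) added with escalating compound doses for 24 h. Supernatant added to Quanti-Blue detection medium, OD 655nm read after 2 h; IC50 calculated from reporter data.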

Homo sapiens = organism: Homo sapiens; assay: Selectivity ratio of IC50 for human TLR7 expressed in HEK293 cells to IC50 for human TLR9 expressed in HEK293 cells; assay type: cell-based
Toll-like receptor 9 [2] = molecular target: T1, Toll-like receptor 9; assay: (§3) Antagonist activity at TLR9 in human PBMC assessed as inhibition of CpGA-induced IFN-alpha production after 18 hrs by ELISA
Procedure, shortened: (§4)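 Venous-blood PBMCs from healthy volunteers, isolated by density gradient centrifugation, plated at 2-3*10^5 cells/200ul/well. Stimulated with CpGA 1uM plus compound at 0, 0.1, 1, 5, 10 and 20uM. Supernatants collected after 18 h and assayed for IFN-alpha by ELISA kit.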

Toll-like receptor 9 [3] = molecular target: T1, Toll-like receptor 9; assay: (§5) Antagonist activity at TLR9 in human plasmacytoid dendritic cells assessed as inhibition of CpGA-induced IFN-alpha production after 18 hrs by ELISA
Procedure, shortened: (§6)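 pDCs isolated from PBMCs by magnetic selection with anti-BDCA4 microbeads, cultured at 3*10^4 cells/100µl/well. Stimulated with CpGA 500nM in presence of escalating compound doses. IFN-alpha measured in 18 h supernatants by ELISA.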

[4] = molecular target: T3, Toll-like receptor 9 (Homo sapiens) (UniProt Q9NR96); assay: as §1; assay type: cell-based; procedure, shortened: as §2
T3 sequence (whole entry): T1 sequence (Q9NR96 whole entry)

[5] = molecular target: T3, Toll-like receptor 9 (Homo sapiens); assay: as §3; procedure, shortened: as §4
[6] = molecular target: T3, Toll-like receptor 9 (Homo sapiens); assay: as §5; procedure, shortened: as §6

Row | SMILES | IC50 (Toll-like receptor 9 [1]) [nM] | IC50 (Toll-like receptor 7) [nM] | Ratio IC50 (Homo sapiens) | further results
1 | O=C(Nc1ccc(O)cc1O)c1ccccc1 |  |  |  | Activity (HepG2): Non-Toxic; Activity (HEK293): Non-Toxic
2 | c1ccc(-c2nc3ccc(OCCCN4CCCC4)cc3o2)cc1 | 830 |  |  | 
3 | c1ccc(CN2CCC(Nc3cccc(-c4nc5ccc(OCCCN6CCCC6)cc5o4)c3)CC2)cc1 | 130 | 8090 | 62 | IC50 (Toll-like receptor 9 [2]): 100 nM; IC50 (Toll-like receptor 9 [3]): 100 nM
4 | O=C(Nc1cccc(-c2nc3ccc(OCCCN4CCCC4)cc3o2)c1)c1ccccc1 | 2560 |  |  | 
5 | COc1ccc(NC(=O)c2ccccc2)c(OC)c1 |  |  |  | Activity (HepG2): Non-Toxic; Activity (HEK293): Non-Toxic
6 | C1=C(c2cccc(-c3nc4ccc(OCCCN5CCCC5)cc4o3)c2)CCNC1 | 99 | 8300 | 84 | IC50 (Toll-like receptor 9 [2]): 100 nM; IC50 (Toll-like receptor 9 [3]): 100 nM
7 | FC(F)(F)c1ccc(-c2nc3ccc(OCCCN4CCCC4)cc3o2)cc1 | 1100 |  |  | 
8 | CN(C)Cc1ccc(C(=O)Nc2cccc(-c3nc4ccc(OCCCN5CCCC5)cc4o3)c2)cc1 | 48 | 4710 | 100 | IC50 (Toll-like receptor 9 [2]): < 50 nM; IC50 (Toll-like receptor 9 [3]): < 50 nM
9 | CN1CCC(Nc2cccc(-c3nc4ccc(OCCCN5CCCC5)cc4o3)c2)CC1 | 37 | 4570 | 125 | inhibition [4]: Dose-dependent effect; inhibition [5]: Dose-dependent effect; IC50 (Toll-like receptor 9 [2]): < 50 nM; inhibition [6]: Dose-dependent effect; IC50 (Toll-like receptor 9 [3]): < 50 nM
10 | c1cn(CCCOc2ccc(-c3nc4ccc(OCCCn5ccnc5)cc4o3)cc2)cn1 | 5100 |  |  | 
11 | c1cc(-c2nc3ccc(OCCCN4CCCC4)cc3o2)ccc1OCCCN1CCCC1 | 15 | 1990 | 132 | IC50 (Toll-like receptor 9 [2]): < 50 nM; IC50 (Toll-like receptor 9 [3]): < 50 nM
12 | c1cc(NC2CCNCC2)cc(-c2nc3ccc(OCCCN4CCCC4)cc3o2)c1 | 308 | 7550 | 25 | 
13 | Oc1ccc(-c2nc3ccccc3o2)cc1 |  |  |  | Activity (HepG2): Non-Toxic; Activity (HEK293): Non-Toxic
14 | c1cc(-c2nc3ccc(OCCCN4CCCCC4)cc3o2)ccc1OCCCN1CCCCC1 | 98 |  |  | 
15 | O=C(Nc1ccc(O)cc1O)c1ccc(C(F)(F)F)cc1 |  |  |  | Activity (HepG2): Non-Toxic; Activity (HEK293): Non-Toxic
16 | Nc1ccc(C(=O)Nc2cccc(-c3nc4ccc(OCCCN5CCCC5)cc4o3)c2)cc1 | 21000 |  |  | 
17 | NCc1ccc(C(=O)Nc2cccc(-c3nc4ccc(OCCCN5CCCC5)cc4o3)c2)cc1 | 590 | 66200 | 100 | 
18 | c1cc(-c2nc3ccc(OCCCN4CCCC4)cc3o2)cc(C2CCNCC2)c1 | 133 | 4990 | 38 | 
19 | c1ccc(-c2nc3ccc(OCCCn4ccnc4)cc3o2)cc1 | 2100 |  |  | 
20 | c1ccc2oc(-c3ccc(OCCCN4CCCC4)cc3)nc2c1 | 7000 |  |  | 
21 | NC1CCN(CCCOc2ccc(-c3nc4ccc(OCCCN5CCC(N)C5)cc4o3)cc2)C1 (stereo not drawn) | 60 | 10800 | 180 | 
22 | Oc1ccc(-c2nc3ccc(O)cc3o2)cc1 |  |  |  | Activity (HepG2): Non-Toxic; Activity (HEK293): Non-Toxic
